Measurements gathered from unrelated publications.
Compare with care: the assays were run in different laboratories.
Target: 5-hydroxytryptamine receptor 3A (HTR3A, Homo sapiens, UniProt P46098)
Concentration: 10 µM
Residues used in one study (P46098 24-478): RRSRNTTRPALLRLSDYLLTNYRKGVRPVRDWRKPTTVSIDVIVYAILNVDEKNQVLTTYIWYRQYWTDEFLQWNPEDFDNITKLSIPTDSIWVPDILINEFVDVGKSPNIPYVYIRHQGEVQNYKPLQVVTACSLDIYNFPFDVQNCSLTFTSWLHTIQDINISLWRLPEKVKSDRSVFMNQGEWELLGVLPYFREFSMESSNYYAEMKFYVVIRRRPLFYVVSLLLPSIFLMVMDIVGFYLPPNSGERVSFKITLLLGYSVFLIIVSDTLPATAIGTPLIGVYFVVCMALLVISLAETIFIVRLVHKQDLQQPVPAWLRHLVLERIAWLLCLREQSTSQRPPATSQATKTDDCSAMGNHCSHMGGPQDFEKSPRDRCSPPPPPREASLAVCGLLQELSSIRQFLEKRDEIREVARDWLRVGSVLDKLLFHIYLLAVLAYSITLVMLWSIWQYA

CC(C)N1CCC[C@H]1CNC(=O)c1cn(C2CCCC2)c(=O)c2c1c1ccccc1n2C — inhibition (ligand displacement; radioligand): -4%
Clc1ccc2c(C3CCN(CCc4c[nH]c5ccccc45)CC3)c[nH]c2c1 — inhibition (ligand displacement; radioligand): 38%
COc1ccc(N=Nc2ccc3[nH]cc(CCN(C)C)c3c2)cc1 — inhibition (ligand displacement; radioligand): < 50%
C[C@H](C(=O)N[C@H]1COc2ccccc2[C@@H]1S(C)(=O)=O)c1ccc(F)cc1 — inhibition (cell-free assay): 6%
CC(C)Cn1cnc2c(N)nc3ccccc3c21 — inhibition (ligand displacement; radioligand): 8%
Cn1cncc1[C@@](O)(COc1ccc(C#N)cc1-c1ccc(OC(F)(F)F)cc1)c1ccc(C#N)cc1 — inhibition (cell-free assay): -0.62%
c1ccc(C(NCCNC(c2ccccc2)c2ccccc2)c2ccccc2)cc1 — inhibition (cell-free assay): -16%
CCN(CC)CCCC[C@H](NC(=O)[C@H](CC(C)C)NC(=O)[C@H](C)NC(=O)[C@H](Cc1ccccc1)NC(=O)c1ccc(C(C)(C)C)cc1)C(=O)N[C@@H](CO)C(=O)OC — inhibition (ligand displacement; radioligand): -21%
COc1cc2c3c(c1OC)-c1cc4c(cc1CC3N(C)CC2)OCO4 (racemic) — inhibition (ligand displacement; radioligand): 44.6%
Nc1ncc(-c2nc(N3CCOCC3)nc(N3CCOCC3)n2)c(C(F)F)n1 — remaining signal (cell-free assay): 100%
Cc1c(N2CCNCC2)nc2ccc(Br)cc2c1C(=O)NC[C@H](CCC(=O)O)c1ccccc1Cl — inhibition (cell-free assay): 86%
